High-throughput results deposited in PubChem BioAssay by The Scripps Research Institute Molecular Screening Center.
A selection: hits, their analogues and other compounds. The true share with any hit is near 1.9%.
UHRF1 binding: UHRF1 methyl-DNA binding inhibition; Q96T88; UHRF1 binding to methylated oligo, TR-FRET; inhibition, % at 4.4 µM; actives 0.75% (n = 370,000); in the data active means inhibition above about 21%;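 further: UHRF1 SRA domain binding a hemimethylated CpG hairpin DNA probe; 0% = median of test compound wells and 100% = reference inhibitor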
TDP2 absorb: blocks human TDP2 phosphodiesterase activity; recombinant TDP2, T5PNP hydrolysis, p-nitrophenol absorbance 415 nm; O95551; AID 720702; actives 0.34% (n = 370,000); inhibition, % at 12.8 µM;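 active means inhibition above the mean of all tested compounds plus 3 SD, set per campaign, cut at about 25% in these data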;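 further: 0% = DMSO with enzyme and 100% = buffer with substrate but no TDP2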
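Material: recombinant human TDP2; quantity: TDP2 enzyme at 120 nM final; medium: Tris-HCl pH 7.5 with MgCl2; compound: single concentration, 12.8 µM nominal, with 1% DMSO; incubation: 2 h enzyme incubation at 37 °C; signal: epi absorbance; measure: percent inhibition; benchmarks: high control without enzyme, low control DMSO plus TDP2; repeats: singlicate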
LEDGF integ inh: blocks HIV-1 LEDGF/p75-dependent DNA integration | TR-FRET IN-LEDGF/p75 DNA integration, Eu/Cy5 | inhibition, % at 3.7 µM | actives 0.64% (n = 370,000) | AID 743269;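 active means inhibition above the screen-wide mean plus 3 SD, cut at about 13% in these data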;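 further: signal is the Cy5 over europium emission ratio at 671 and 618 nm; 0% = plate median of compound wells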
DDE Tn7 FP inh: inhibitors of Tn7 peptide binding to human fibrin DD(E); P02675; FP displacement of FITC-Tn7 peptide from fibrin DD(E); 0% = median of compound wells per plate; inhibition, % at 8.3 µM; actives 0.13% (n = 370,000); AID 720508;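 active means inhibition above the mean of compounds falling within the control limits plus 3 SD of them, cut at about 14% in these data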;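 further: 0% = plate median of compound wells and 100% = 10 µM Aha-Tn7 peptide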
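Assay system: Human fibrin DD(E) protein | Medium: Tris buffer with calcium and detergent, pH 7.8 | Reagent: 0.1 µM fluorescent Tn7 | Compound dosing: Single point at 8.3 µM | Times: 10 min preincubation, 3 h with tracer, room temperature | Detection: Fluorescence polarization of the labelled Tn7 tracer | Controls: Aha-Tn7 high control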
Tn6 DDE FP: DD(E)-Tn6 binding inhibition, primary FP screen | Fibrin DD(E) TRITC-Tn6 fluorescence polarization displacement | inhibition, % at 8.3 µM | actives 0.21% (n = 370,000);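 active means inhibition above a per-campaign cutoff: mean of compounds within control limits plus 3 SD, cut at about 15% in these data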;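 further: 0% = median of all compound wells on the plate and 100% = blocking peptide control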
MBD2 inh: inhibitors of human MBD2 binding to methylated oligonucleotide; TR-FRET; inhibition, % at 4.4 µM; actives 0.31% (n = 370,000); in the data active means inhibition above about 13%
Target sequence (Q9UBB5 whole entry, looked up): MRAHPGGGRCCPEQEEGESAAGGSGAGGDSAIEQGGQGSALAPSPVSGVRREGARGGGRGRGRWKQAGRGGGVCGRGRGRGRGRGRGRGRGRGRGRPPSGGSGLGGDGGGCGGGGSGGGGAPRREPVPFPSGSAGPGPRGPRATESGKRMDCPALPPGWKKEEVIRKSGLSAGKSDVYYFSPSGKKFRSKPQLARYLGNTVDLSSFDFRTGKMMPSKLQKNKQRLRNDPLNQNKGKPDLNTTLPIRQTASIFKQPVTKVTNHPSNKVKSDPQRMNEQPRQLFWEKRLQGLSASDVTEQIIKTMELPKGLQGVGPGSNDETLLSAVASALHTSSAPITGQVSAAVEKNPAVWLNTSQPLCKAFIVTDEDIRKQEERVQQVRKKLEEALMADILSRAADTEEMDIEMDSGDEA
TDP2 inh conf: confirmation of human TDP2 inhibitors. shares compounds with TDP2 absorb. recombinant human TDP2, absorbance read-out. inhibition, % at 12.8 µM. actives 22% (n = 1,100); in the data active means inhibition above about 25%;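 further: 0% = vehicle with enzyme and 100% = no enzyme buffer only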
IN multimer up: HIV-1 integrase multimerization activation, counter-screen. TR-FRET HIV-1 integrase multimerization, biochemical. actives 17% (n = 2,000). AID 1053131. shares compounds with LEDGF integ inh. activation, % at 7.7 µM; in the data active means activation above about 8.9%
TRFRET interf: counter-screen for LEDGF/p75 integration inhibitors: TR-FRET optical interference | shares compounds with LEDGF integ inh | TR-FRET optical interference counterscreen, HIV-1 IN multimerization | inhibition, % at 7.7 µM | 2,000 tested, under 10 active | AID 1053135;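 active means inhibition above the mean over all tested compounds plus 3 SD, which no compound reached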;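 further: 0% = integrase with antibodies and DMSO and 100% = antibodies without integrase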
IN-LEDGF confirm: confirmation of HIV-1 LEDGF/p75-dependent integration inhibitors; inhibition, % at 3.7 µM; AID 1053136; shares compounds with LEDGF integ inh; actives 36% (n = 2,000); TR-FRET LEDGF/p75-dependent HIV-1 integration, biochemical; in the data active means inhibition above about 14%
* hit, by the source's call; . = not tested or not shown.

SMILES | UHRF1 binding | TDP2 absorb | LEDGF integ inh | DDE Tn7 FP inh | Tn6 DDE FP | MBD2 inh | TDP2 inh conf | others
CCOC(=O)[C@@]12CCC3=C1N(CCC3)C(=O)[C@H](CC(=O)NCCC(C)C)C2 | -1 | -1 | -3 | 3 | -8 | 2 | .
O=c1oc(-c2cccs2)nc2sc3c(c12)CCC3 | -4 | 0 | 0 | 2 | 1 | 1 | .
CC(C)(C)c1ccc(/C=N/Nc2nncn2N)cc1 | 7 | 67* | 39* | 7 | -10 | 1 | 4 | IN multimer up=-1;TRFRET interf=5;IN-LEDGF confirm=-8
O=c1cc(-c2cccc([N+](=O)[O-])c2)[nH][nH]1 | 19 | 71* | 22* | -13 | -1 | 5 | 15 | IN multimer up=-2;TRFRET interf=11;IN-LEDGF confirm=8
CCN(CC)C(=O)c1ncn2c1C(=O)NC[C@H]2C | 4 | -4 | 0 | -3 | 3 | 3 | .
COC(=O)c1cc2c(c3c4cc(F)ccc4n(S(=O)(=O)c4cccc(C)c4)c13)C(=O)N(C)C2 | -1 | -8 | -2 | 4 | 3 | 1 | .
CCN1CCN(c2nc3ccccc3nc2C(C#N)S(=O)(=O)c2ccc(C)cc2)CC1 (centres undefined) | 2 | 3 | 1 | -1 | -1 | -4 | .
CCCCN(C(C)=O)C1CC(=O)N(c2ccc(OCCC)cc2)C1=O (centres undefined) | -2 | 29* | 4 | -1 | -3 | 0 | -5
O=c1/c(=C/c2ccco2)sc2n1CN(c1cccc(Br)c1)CN=2 | -6 | 1 | 11 | 3 | 0 | 3 | .
C/C=C(\C)CN1CCN(c2ccccc2)CC1 | -1 | 5 | 27* | 1 | 6 | 1 | . | IN multimer up=0;TRFRET interf=-1;IN-LEDGF confirm=4
CCCCC(=O)Nc1cccc(C(C)O)c1 (centres undefined) | 0 | 6 | -6 | -3 | 0 | -1 | .
CC1(C)c2cc(O)ccc2OC1N1CCOCC1 (centres undefined) | -4 | 25* | 1 | 1 | -7 | 2 | 12
Oc1ccc2ccccc2c1C=Nc1ccc(N2CCOCC2)cc1 | -5 | 31* | 28* | 4 | 1 | -15 | 5 | IN multimer up=2;TRFRET interf=-9;IN-LEDGF confirm=-1
Cc1nc(Cl)c(C(=O)NCc2ccccc2)c(C)c1[N+](=O)[O-] | -1 | -12 | 20* | 1 | 2 | 1 | . | IN multimer up=0;TRFRET interf=1;IN-LEDGF confirm=0
Cc1ccccc1OCC(O)CN1CCN(CC(O)COc2ccccc2C)C(C)C1 (centres undefined) | 5 | 26* | 2 | -8 | 3 | -3 | 5
Cc1nnc(N/N=C/c2ccccc2O)n1N | 10 | 59* | 59* | -1 | 1 | 9 | 26* | IN multimer up=-1;TRFRET interf=4;IN-LEDGF confirm=-10
COc1ccc(C2OCCNC3C2C(=O)N(Cc2ccc(OC)cc2OC)C3Cc2ccccc2)cc1 (centres undefined) | 6 | 6 | -3 | 9 | -2 | -1 | .
CC1CCN(c2ccc(/C=N\Nc3nncn3N)cc2[N+](=O)[O-])CC1 | 4 | 79* | 47* | 0 | -7 | -6 | 2 | IN multimer up=2;TRFRET interf=-8;IN-LEDGF confirm=-15
COCCN1Cc2cc(C(=O)OC)c3c(c2C1=O)c1cc(F)ccc1n3S(=O)(=O)c1cccc(C)c1 | 1 | -4 | 0 | 2 | -1 | 1 | .
CCN(CCO)c1ccc(NC(=S)Nc2cccc(S(=O)(=O)N(C)C)c2)cc1 | 0 | 36* | 24* | -5 | -3 | -3 | 11 | IN multimer up=5;TRFRET interf=-18;IN-LEDGF confirm=6
CCOc1cc(/C=C2\C(=O)N(CCC#N)N=C2C)ccc1OCC(N)=O | 15 | 77* | 15* | -6 | 5 | 5 | 18 | IN multimer up=-3;TRFRET interf=10;IN-LEDGF confirm=-1
O=C1C=C(c2cccs2)C[C@H](c2ccccc2)[C@H]1n1nnc([N+](=O)[O-])n1 | -4 | 3 | 14* | 0 | 2 | -5 | . | IN multimer up=2;TRFRET interf=-8;IN-LEDGF confirm=18*
Oc1cncc(Cc2ccccc2)c1 | -2 | 25* | -1 | -1 | -1 | -2 | -13
Cc1ccc(CNC(=O)C2CC(=O)N(C3CCCC3)C2)cc1 (centres undefined) | 3 | 1 | -4 | 6 | 5 | 1 | .
CN(C)CCCNCCCNC(=O)c1ccccn1 | -2 | 7 | 5 | -1 | 9 | 2 | .
SMILES | UHRF1 binding | TDP2 absorb | LEDGF integ inh | DDE Tn7 FP inh | Tn6 DDE FP | MBD2 inh | TDP2 inh conf | others
Oc1ccc2ccccc2c1CN1CCOCC1 | 6 | -3 | -4 | 5 | -8 | 4 | .
O=c1ccc(=O)n(-c2ccccc2)[nH]1 | -4 | 4 | 2 | -2 | 1 | -3 | .
COc1ccccc1CNS(=O)(=O)c1ccc(-n2cnnn2)c(C)c1 | -1 | 3 | -1 | 1 | 2 | 4 | .
CC(C)Oc1cccc(-c2n[nH]c(=S)n2N=Cc2ccc(O)cc2O)c1 | -1 | 9 | 0 | 0 | 1 | 0 | .
Cc1cccc(Nc2nc(N)nc(N)c2N=O)c1 | -16 | -11 | 3 | 1 | -4 | -18 | .
O=[N+]([O-])c1ccc(S(=O)(=O)NCC2COc3ccccc3O2)cc1 (centres undefined) | 3 | 25* | 7 | -2 | 1 | -6 | -1
CN(C)/C=N/c1ncn(-c2ncc(C(F)(F)F)cc2Cl)n1 | -1 | 4 | 17* | -2 | -1 | -5 | . | IN multimer up=1;TRFRET interf=-5;IN-LEDGF confirm=-6
CC(C)NC(=O)N[C@H]1C[C@@H]2O[C@@H](CO)CC[C@@H]2O[C@@H]1CCc1ccc(-c2ccc(F)cc2)cc1 | 0 | 3 | 4 | -1 | -3 | 1 | .
Cc1c(Cc2ccccc2)c(=O)oc2cc(OCC(=O)NCC(O)c3ccccc3)ccc12 (centres undefined) | -3 | 30* | 2 | 3 | -4 | -5 | 5
CCOC(=O)CN1CCCc2nc(C)c(C)cc21 | -2 | -5 | -4 | 4 | 8 | -5 | .
CCCC[C@H]1C2CC(OC(=O)Nc3cccc(F)c3)C(C2)[C@H]2CCCCN21 (some centres undefined) | -1 | -7 | 3 | 2 | -3 | -3 | .
